Screens deposited in PubChem by Sanford-Burnham Center for Chemical Genomics.
The list is not random: actives were taken first. Their share in the collection is about 3.1%.
SENP8 block-1 = SENP8 protease inhibitors, primary screen, biochemical, luminescence. purified SENP8, Z-RLRGG-aminoluciferin cleavage. inhibition, % at 10 µM. 330,000 tested, 1.2% active. AID 2540, 2010; in the data active = inhibition above about 50%
Target sequence (Q96LD8 whole entry, looked up): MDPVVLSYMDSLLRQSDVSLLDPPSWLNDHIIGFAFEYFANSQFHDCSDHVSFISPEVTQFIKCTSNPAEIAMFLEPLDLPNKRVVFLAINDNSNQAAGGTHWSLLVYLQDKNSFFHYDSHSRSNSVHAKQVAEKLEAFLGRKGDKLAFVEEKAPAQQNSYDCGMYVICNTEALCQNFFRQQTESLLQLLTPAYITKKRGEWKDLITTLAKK
Apaf1 inhib = inhibitors of human Apaf-1 apoptosome, primary screen, biochemical, DEVD-Rh110 fluorescence, uHTS; reconstituted apoptosome caspase-3 activity; inhibition, % at 20 µM; 330,000 tested, 0.71% active; AID 489030, 2010; active = inhibition of at least 40% at 20 µM;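 note: plate controls were DMSO wells for no effect and DEVD-CHO caspase inhibitor wells for full effect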
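Material: reconstituted apoptosome with Apaf-1, cytochrome c, caspase-9, procaspase-3, dATP; medium: pH 7.5 Hepes buffer with CHAPS, BSA, DTT; also added: cytochrome c and DEVD-Rh110 substrate; timing: 30 min plus 50 min, RT; signal: Rh110 fluorescence intensity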
SENP6 inh = SENP6 protease inhibitors, primary screen, biochemical, luminescence, uHTS; 330,000 tested, 1.8% active; Recombinant SENP6 catalytic domain, aminoluciferin luminescence; inhibition, % at 10 µM;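 active = inhibition above about 50% at the single tested dose, limit read from the data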;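 note: plate controls were DMSO wells with enzyme for no effect and DMSO wells lacking enzyme for full effect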
SENP7 block = SENP7 protease inhibitors, primary screen, biochemical, luminescence, uHTS. inhibition, % at 5 µM. AID 434973, 2010. Sentrin-specific protease 7 (Homo sapiens), Q9BQF6. recombinant SENP7, Z-RLRGG-aminoluciferin luminescence, 40 min. 330,000 tested, 1.5% active;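 active = inhibition above about 50% at the single test dose, limit read from the data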;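 note: plate controls were DMSO with enzyme for no effect and no enzyme buffer wells for full effect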
UBC13 inh = UBC13 polyubiquitin chain formation inhibitors, primary screen, biochemical, TR-FRET, uHTS. Ubiquitin-conjugating enzyme E2 N (Homo sapiens), P61088. AID 485273, 2010. inhibition, % at 20 µM. 330,000 tested, 0.47% active; in the data active = inhibition above about 45%, passing the limit was not always enough
Target sequence (P61088 whole entry, looked up): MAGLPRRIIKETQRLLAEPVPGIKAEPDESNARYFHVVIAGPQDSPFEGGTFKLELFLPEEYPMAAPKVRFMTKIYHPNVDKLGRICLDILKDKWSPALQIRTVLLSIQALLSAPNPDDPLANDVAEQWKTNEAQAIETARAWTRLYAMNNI
SENP8 block-2 = human SENP8 protease inhibitors, primary screen, biochemical, fluorescence, Nedd8 protein substrate, uHTS. Sentrin-specific protease 8 (Homo sapiens), Q96LD8. recombinant SENP8. inhibition, % at 20 µM. 360,000 tested, 0.64% active. AID 602440, 2012; in the data active = inhibition mostly above about 40%, no sharp cut-off; inactive = mostly below about 27%
SENP8 conf = SENP8 protease inhibitors, retest, confirmation, biochemical, luminescence, single concentration; shares compounds with SENP7 block; Recombinant SENP8, Z-RLRGG-aminoluciferin luminescence, 60 min; inhibition, % at 12.5 µM; 6,200 tested, 40% active; AID 488912, 2010;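 active = mean inhibition across replicates above about 50%, limit read from the data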
SENP6 conf = SENP6 protease inhibitors, confirmation, biochemical, luminescence, single concentration | recombinant SENP6, Z-RLRGG-aminoluciferin luminescence | inhibition, % at 12.5 µM | 6,200 tested, 58% active | shares compounds with SENP7 block
SENP7 conf = SENP7 protease inhibitors, retest, confirmation, biochemical, luminescence, single concentration | shares compounds with SENP7 block | recombinant SENP7, Z-RLRGG-aminoluciferin luminescence, 40 min | inhibition, % at 12.5 µM | 6,200 tested, 69% active | AID 488917, 2010
Casp3 SENP sel = caspase-3 protease inhibitors, confirmation, selectivity assay for SENP inhibitor project, biochemical, single concentration | inhibition, % at 12.5 µM | shares compounds with SENP7 block | 6,200 tested, 60% active | purified caspase-3, Z-DEVD-aminoluciferin luminescence, 60 min | AID 488918, 2010;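 active = mean inhibition above about 50%, limit read from the data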;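 note: plate controls were enzyme with DMSO for no effect and wells without caspase-3 for full effect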
Luc interf = luminescence interference (SENP counter-screen); shares compounds with SENP7 block; Pre-incubated SENP8/Z-RLRGG-aminoluciferin, luciferase luminescence interference; inhibition, % at 12.5 µM; 6,200 tested, 39% active; AID 488919;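 active = mean inhibition above about 50% when retested at one dose, limit read from the data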;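 note: plate controls were DMSO wells with completed reaction for no effect and substrate without enzyme for full effect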
Numbers without * were called inactive.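 Rule for the calls, unless noted: active = mean inhibition above about 50% in the one-dose retest (limit read from the data); inactive = the rest.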

For COc1ccc(/C=C2\SC(=S)N(Cc3cccnc3)C2=O)cc1C the results were SENP8 block-1 -19, Apaf1 inhib 21, SENP6 inh -7, SENP7 block 5, UBC13 inh -16 and SENP8 block-2 14.
Screening Fc1ccccc1-c1nc(-c2ccc(-c3nn[nH]n3)cc2)no1 returned SENP8 block-1 96*, Apaf1 inhib 4, SENP6 inh 97*, SENP7 block 92*, UBC13 inh -2, SENP8 block-2 -236, SENP8 conf 98*, SENP6 conf 98*, SENP7 conf 102*, Casp3 SENP sel 96* and Luc interf 98*.
Cc1ccccc1-c1ccc2c(c1)O[C@@H](CN(C)C(=O)Nc1ccc(C(F)(F)F)cc1)[C@H](C)CN([C@@H](C)CO)S2(=O)=O was read as SENP8 block-2 5.
COCCN(C(=O)C1CC(=O)N(Cc2ccccc2)C1)c1nc(-c2ccc([N+](=O)[O-])cc2)cs1 (stereo not drawn) was read as SENP8 block-1 -30, Apaf1 inhib 34, SENP6 inh -19, SENP7 block -9, UBC13 inh -13 and SENP8 block-2 -9.
Screening Nc1nc(Nc2cccc(F)c2)nc2ccccc12 returned SENP8 block-1 88*, Apaf1 inhib 15, SENP6 inh 96*, SENP7 block 90*, UBC13 inh 4, SENP8 block-2 -319, SENP8 conf 96*, SENP6 conf 96*, SENP7 conf 102*, Casp3 SENP sel 91* and Luc interf 96*.
`C=CCNc1nc2cc(-c3ccc(C(=O)N4CCOCC4)cc3)sc2c(=O)n1C` gave SENP8 block-2 -326.
`O=C(Nc1ccccc1)Nc1ccc(C(=O)N2CCCC2)cc1` gave SENP8 block-1 94*, Apaf1 inhib -5, SENP6 inh 97*, SENP7 block 97*, UBC13 inh -16, SENP8 block-2 12, SENP8 conf 96*, SENP6 conf 97*, SENP7 conf 102*, Casp3 SENP sel 98* and Luc interf 74*.
`Cc1ccc(C(=O)Nc2ccccc2Cl)cc1` gave SENP8 block-1 45, Apaf1 inhib -6, SENP6 inh 69*, SENP7 block 58*, UBC13 inh 8, SENP8 block-2 1, SENP8 conf 50*, SENP6 conf 55*, SENP7 conf 86*, Casp3 SENP sel 78* and Luc interf 55*.
CCC(C)c1ccc(NC(=O)COC(=O)CCNC(=O)c2ccco2)cc1 (stereo not drawn) was read as SENP8 block-1 3, Apaf1 inhib 2, SENP6 inh -12, SENP7 block -1, UBC13 inh -2 and SENP8 block-2 1.
